According to ChEMBL document CHEMBL1759875, “Synthesis and biological evaluation of 1-[2-cyano-3,12-dioxooleana-1,9(11)-dien-28-oyl]-4-ethynylimidazole. A novel and highly potent anti-inflammatory and cytoprotective agent” (Bioorg Med Chem Lett, 2011):
Calls of active or inactive are those of the source. The calls are words filed in the database; no cut-off is given here.

Tests used:
RAW264.7 = experiment: Inhibition of NO production in INFgamma-stimulated mouse RAW264.7 cells measured after 24 hrs by Griess reaction method; format: functional, cell-based; details: RAW264.7, 24 h
How it was run: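 RAW 264.7 mouse macrophages were seeded at 30,000 cells/well in triplicate. The next day they were pre-treated for 2 h with DMSO or compound (0–200 nM), then stimulated with IFN-γ for 24 h. Medium NO was measured by Griess reagent and viability by WST-1. IC₅₀ came from suppression of IFN-γ-induced NO normalized to viability.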

[1] = biological target: NAD(P)H dehydrogenase [quinone] 1 (Mus musculus) (UniProt Q64669); experiment: Induction of NQO1 activity in mouse Hepa-1c1c7 cells assessed as concentration require to double the specific enzyme activity after 48 hrs; format: cell-based
How it was run: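 Hepa1c1c7 murine hepatoma cells were seeded at 10,000 cells/well and grown 24 h, then exposed to serial dilutions for 48 h. NQO1 specific enzyme activity was measured, and potency was taken as the concentration that doubles it (CD). Each concentration used eight replicate wells; SD was 5–10%.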

[2] = Stability of the compound at 4 degC; format: physicochemical
[3] = biological target: T1, Heme oxygenase 1 (Mus musculus) (UniProt P14901); experiment: Induction of HO1 activity in mouse RAW264.7 cells at 30 to 100 nM after 16 hrs; format: cell-based
T1 sequence (whole entry): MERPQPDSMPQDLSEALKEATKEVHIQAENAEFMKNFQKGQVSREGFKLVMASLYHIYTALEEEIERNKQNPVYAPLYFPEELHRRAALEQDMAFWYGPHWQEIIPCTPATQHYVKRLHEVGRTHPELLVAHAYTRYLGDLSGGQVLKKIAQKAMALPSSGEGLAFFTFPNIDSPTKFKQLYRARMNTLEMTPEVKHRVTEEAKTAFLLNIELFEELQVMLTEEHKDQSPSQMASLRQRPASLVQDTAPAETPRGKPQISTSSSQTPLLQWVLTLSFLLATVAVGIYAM
How it was run: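 RAW 264.7 mouse macrophages were plated at 100,000 cells/well and treated the next day with DMSO or compound for 16 h (overnight). Cells were harvested in tricine sample buffer with b-ME. Lysates were run on SDS–PAGE and immunoblotted for HO-1, with GAPDH as the reference protein.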

Sequence of NAD(P)H dehydrogenase [quinone] 1 (Mus musculus) (Q64669 whole entry): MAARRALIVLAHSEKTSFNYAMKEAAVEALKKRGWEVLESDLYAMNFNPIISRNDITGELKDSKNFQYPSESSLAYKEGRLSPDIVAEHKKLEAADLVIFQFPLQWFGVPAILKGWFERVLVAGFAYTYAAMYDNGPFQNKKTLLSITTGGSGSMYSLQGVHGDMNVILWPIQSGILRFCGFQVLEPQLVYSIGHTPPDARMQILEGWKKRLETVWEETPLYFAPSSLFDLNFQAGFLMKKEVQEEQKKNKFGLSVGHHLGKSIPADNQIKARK

`CC1(C)CC[C@]2(C(=O)n3cnc(C#Cc4ccccc4)c3)CC[C@]3(C)[C@H](C(=O)C=C4[C@@]5(C)C=C(C#N)C(=O)C(C)(C)[C@@H]5CC[C@]43C)[C@@H]2C1` showed an IC50 (RAW264.7) of 7.8 nM.
Work on `CC1(C)CC[C@]2(C(=O)n3ccnc3)CC[C@]3(C)[C@H](C(=O)C=C4[C@@]5(C)C=C(C#N)C(=O)C(C)(C)[C@@H]5CC[C@]43C)[C@@H]2C1` yielded a CD [1] of 0.2 nM, a Stability [2] of 1 yr and an IC50 (RAW264.7) of 0.6 nM.
With `C#Cc1cn(C(=O)[C@]23CCC(C)(C)C[C@H]2[C@H]2C(=O)C=C4[C@@]5(C)C=C(C#N)C(=O)C(C)(C)[C@@H]5CC[C@@]4(C)[C@]2(C)CC3)cn1` the CD [1] was 0.4 nM, the Stability [2] was 3 yr and the IC50 (RAW264.7) was 1.4 nM. The Activity [3] was “Active”.
Work on `CC1(C)CC[C@]2(C(=O)O)CC[C@]3(C)[C@H](C(=O)C=C4[C@@]5(C)C=C(C#N)C(=O)C(C)(C)[C@@H]5CC[C@]43C)[C@@H]2C1` [BARDOXOLONE] yielded a CD [1] of 3 nM and an IC50 (RAW264.7) of 11 nM.
With `CC1(C)CC[C@]2(C(=O)n3ccnc3C#Cc3ccccc3)CC[C@]3(C)[C@H](C(=O)C=C4[C@@]5(C)C=C(C#N)C(=O)C(C)(C)[C@@H]5CC[C@]43C)[C@@H]2C1` the CD [1] was 1.2 nM, the Stability [2] was 3 yr and the IC50 (RAW264.7) was 4 nM. The Activity [3] was “Active”.
`C#Cc1nccn1C(=O)[C@]12CCC(C)(C)C[C@H]1[C@H]1C(=O)C=C3[C@@]4(C)C=C(C#N)C(=O)C(C)(C)[C@@H]4CC[C@@]3(C)[C@]1(C)CC2` showed a CD [1] of 0.9 nM, a Stability [2] of 3 yr and an IC50 (RAW264.7) of 2.3 nM. The Activity [3] was “Active”.
Molecule `CC#Cc1nc(C)cn1C(=O)[C@]12CCC(C)(C)C[C@H]1[C@H]1C(=O)C=C3[C@@]4(C)C=C(C#N)C(=O)C(C)(C)[C@@H]4CC[C@@]3(C)[C@]1(C)CC2` has a CD [1] of 0.4 nM, a Stability [2] of 3 yr and an IC50 (RAW264.7) of 2 nM. For the same molecule, the Activity [3] was “Active”.
